Experimental data: article PMC2695546 (Psychopharmacology, 2009)
Counter-ions that a name gives are not always drawn. Like-named read-outs stand apart in the source and are kept apart here.

Assays:
mice = assay: Rotarod test; assay type: in vivo, mouse; conditions: for Effect on rotarod latency: 45 min after s.c., mg/kg: HP 0.06, HP-Met-I 64, HP-Met-II 0.25, (−)-sulpiride 100, HP-Met-III 128, PRE-084 64; for Effect of PRE-084 on the drug's effect in the rotarod test: PRE-084 64 mg/kg s.c., HP 0.125 mg/kg, HP-Met-II 1 mg/kg s.c.
Procedure, shortened: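 Female CD-1 mice (25–30 g), housed at 21 ± 1°C on a 12-h light/dark cycle. Motor coordination was tested on an accelerating rotarod. Latency to fall was recorded before injection (time 0) and 45 min after s.c. dosing. PRE-084 was injected s.c. immediately before the other drug, at a separate site. Controls received an equal volume of vehicle.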

σ1 receptor = σ1 receptor (Mus musculus, UniProt O55242); assay: [3H]; assay type: binding
[1] = tested on: capsaicin-sensitized mice; assay: Capsaicin-induced mechanical hypersensitivity; assay type: in vivo, mouse
[2] = from dose–response curves, s.c., capsaicin 1 µg i.pl., 0.5 g force
[3] = naloxone 1 mg/kg s.c., morphine 0.25, HP 0.06, HP-Met-II 0.25, HP-Met-I 64 mg/kg s.c.
[4] = read-out: IC50 (concentration of unlabeled drug that inhibited the specific binding of [3H](+)-pentazocine by 50%), mouse brain membranes P2 fraction, 5 nM [3H](+)-pentazocine, 240 min, 30°C, pH 8

In the case of `CCN1CCC[C@H]1CNC(=O)c1cc(S(N)(=O)=O)ccc1OC` [(−)-Sulpiride, (−)-sulpiride], the “Effect on rotarod latency” value (mice) is reported as “devoid of any effect”, the IC50 (σ1 receptor) is reported as over 10000 nM and the “ED50 (dose producing half of the maximal antiallodynic effect)” value ([1]; mouse, in vivo) is reported as “Inactive^a”.

`CN1CCN(CCc2ccc(Cl)c(Cl)c2)CC1.Cl.Cl` [BD-1063, 1-[2-(3,4-dichlorophenyl)ethyl]-4-methylpiperazine dihydrochloride] was tested, and the “Effect of PRE-084 on the antiallodynic effect of the drug” value ([1]; mouse, in vivo) was “completely antagonized”.

`OC1(c2ccc(Cl)cc2)CCNCC1` [Haloperidol metabolite I, 4-(4-chlorophenyl)-4-hydroxypiperidine] was tested, and the “Effect on rotarod latency” value (mice) was “no effect”, the IC50 (σ1 receptor) was 254 ± 18.4 nM and the “Emax (maximum antiallodynic effect)” value [1, 2] was 62.27 ± 6.99%. For the same compound, the “Effect of PRE-084 on the antiallodynic effect of the drug” value ([1]; mouse, in vivo) was “completely and dose-dependently prevented” and the “Effect of naloxone on the antiallodynic effect of the drug” value (shortened to “Effect of naloxone”) ([1]; mouse, in vivo) was “did not significantly modify”.

`OC(CCCN1CCC(O)(c2ccc(Cl)cc2)CC1)c1ccc(F)cc1` (stereo not drawn) [Haloperidol metabolite II, 4-(4-chlorophenyl)-α-(4-fluorophenyl)-4-hydroxy-1-piperidinebutanol] was tested, and the “Effect on rotarod latency” value (mice) was “no effect”, the “Effect of PRE-084 on the drug's effect in the rotarod test” value (mice) was “not prevented” and the IC50 (σ1 receptor) was 12.8 ± 0.69 nM. The “Emax (maximum antiallodynic effect)” value [1, 2] was 100%, the “Effect of naloxone” value [1, 3] was “did not significantly modify” and the “Antiallodynic effect at higher doses” value ([1]; s.c., HP 0.125 mg/kg, HP-Met-II 1 mg/kg) was 100%.

With `O=C(O)CCC(=O)c1ccc(F)cc1` [Haloperidol metabolite III, p-fluorobenzoylpropionic acid] the “Effect on rotarod latency” value (mice) was “devoid of any effect” and the IC50 (σ1 receptor; [4]) was over 10000 nM.

For `O=C(CCCN1CCC(O)(c2ccc(Cl)cc2)CC1)c1ccc(F)cc1` [Haloperidol, haloperidol], the “Effect on rotarod latency” value (mice) was “no effect”, the “Effect of PRE-084 on the drug's effect in the rotarod test” value (mice) was “not prevented” and the “Antiallodynic effect at higher doses” value ([1]; mouse, in vivo) was 100%. The “Effect of PRE-084 on the antiallodynic effect of the drug” value ([1]; mouse, in vivo) was “dose-dependent reversion”, the “Effect of naloxone” value ([1]; mouse, in vivo) was “did not significantly modify” and the “Emax (maximum antiallodynic effect)” value ([1]; mouse, in vivo, sc) was 100%.

Compound `Cl.O=C(OCCN1CCOCC1)C1(c2ccccc2)CCCCC1` [PRE-084, 2-(4-morpholinethyl)1-phenylcyclohexanecarboxylate) hydrochloride] has an IC50 (σ1 receptor; [4]) of 171 ± 18.4 nM.

With `Cl.O=C(OCCN1CCOCC1)C1(c2ccccc2)CCCCC1` [PRE-084] the “Effect on rotarod latency” value (mice) was “devoid of any effect”.

For `COc1cc(CNC(=O)CCCC/C=C/C(C)C)ccc1O` [capsaicin], the “Decrease in the EF50 value for inducing paw withdrawal in comparison to control mice” value ([1]; capsaicin 1 µg i.pl. vs DMSO-treated) was 9.4 fold and the “EF50 (force producing half the maximal reduction in paw withdrawal latency time)” value ([1]; capsaicin 1 µg i.pl., 15 min before stimulation, forces 0.05–8 g) was 0.30 ± 0.02 g.

`Clc1cccc(Cl)c1N=C1NCCN1` [clonidine] gave an IC50 (σ1 receptor) of over 10000 nM.

`NCC1(CC(=O)O)CCCCC1` [gabapentin] was tested, and the IC50 (σ1 receptor) was over 10000 nM.

In the case of `CN1CC[C@]23c4c5ccc(O)c4O[C@H]2[C@@H](O)C=C[C@H]3[C@H]1C5` [morphine, morphine hydrochloride], the “Effect of naloxone” value [1, 3] is reported as “reversed”.

`CS(=O)(=O)c1ccc(C2=C(c3ccccc3)C(=O)OC2)cc1` [rofecoxib] gave an IC50 (σ1 receptor) of over 10000 nM.
